Data from PMC4303306 (Biochemistry, 2014).

Biological target: T1, wild-type mouse Shp2 catalytic domain (Mus musculus, UniProt P35235)
T1 sequence (P35235 224-539): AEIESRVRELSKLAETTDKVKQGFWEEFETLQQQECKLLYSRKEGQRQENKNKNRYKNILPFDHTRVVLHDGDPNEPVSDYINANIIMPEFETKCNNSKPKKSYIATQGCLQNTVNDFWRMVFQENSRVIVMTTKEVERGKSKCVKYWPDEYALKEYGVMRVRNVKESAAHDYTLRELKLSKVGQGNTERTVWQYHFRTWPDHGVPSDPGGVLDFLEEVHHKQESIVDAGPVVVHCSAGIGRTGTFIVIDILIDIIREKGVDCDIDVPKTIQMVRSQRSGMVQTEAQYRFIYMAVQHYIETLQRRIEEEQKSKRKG
Test: PTP inhibition assay with pNPP, wild-type Shp2 catalytic domain
Format: biochemical
Conditions: 120 min incubation
How it was run: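 Catalytic-domain PTP (50 nM) was preincubated with test compound or vehicle for 120 min at 37 °C in PTP buffer (50 mM 3,3-dimethyl glutarate pH 7.0, 1 mM EDTA, 50 mM NaCl). It was then assayed at 37 °C with pNPP at the enzyme's previously determined KM, quenched with 5 M NaOH and read at 405 nm. Activity was normalized to controls, and IC50 came from a four-parameter logistic fit. For Shp2, β-mercaptoethanol (250 μM–1 mM) was also tested at 500 nM compound.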

fluorescein
Shp2 inhibition (structure–activity comparison, Figure 2A): lack of Shp2 inhibition
